Sampled rows, rich in hits. Any-hit rate of the full collection: about 1.4%.
thrombin 1536 – human alpha-thrombin inhibitors, primary screen, counter-screen for coagulation protease inhibitor project, biochemical, 1536-well, fluorogenic AMC substrate. Boc-VPR-AMC fluorogenic substrate cleavage. inhibition, % at 5 µM. 220,000 tested, 0.26% active;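 active = inhibition at or above 40%; inactive = inhibition below 40%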;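 also: 0% = enzyme with no compound and 100% = wells without enzyme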
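System: human alpha-thrombin protein; Compound dosing: one concentration per compound, 5 µM, with 0.2% DMSO; Timing: reaction at room temperature; Technique: AMC fluorescence, 355/460 nm; Controls: enzyme without compound as high, wells lacking enzyme as low.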
hK5 inh – human KLK5 protease inhibitors, primary screen, biochemical, 1536-well. recombinant hK5, fluorogenic AMC substrate cleavage. Kallikrein-5 (Homo sapiens), Q9Y337. 210,000 tested, 0.59% active. inhibition, % at 5 µM;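 active = inhibition of 40% or more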;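 also: 0% = enzyme controls without compound and 100% = no-enzyme blanks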
Target sequence (Q9Y337 67-293 limits assumed): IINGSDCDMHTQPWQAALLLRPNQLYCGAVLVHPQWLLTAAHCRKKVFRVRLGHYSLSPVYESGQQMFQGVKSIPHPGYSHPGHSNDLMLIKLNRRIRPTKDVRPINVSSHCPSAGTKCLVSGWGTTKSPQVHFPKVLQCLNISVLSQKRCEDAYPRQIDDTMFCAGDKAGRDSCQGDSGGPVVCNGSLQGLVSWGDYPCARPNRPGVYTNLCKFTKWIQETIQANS
Rce1 inh – yeast Rce1p protease inhibitors, primary screen, biochemical, fluorescence, cell-free homogeneous; CAAX prenyl protease 2 (Saccharomyces cerevisiae (strain ATCC 204508 / S288c)), Q03530; calls only; AID 2563, 2010; yeast membranes, quenched prenylated peptide cleavage fluorescence; 290,000 tested, 0.27% active;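 active = fall in fluorescence gain of 50% or more versus controls, with final raw signal at or below 3038400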;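 also: plate controls were neutral control wells for no effect and wells lacking membranes for full effect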
Target sequence (Q03530 whole entry, looked up): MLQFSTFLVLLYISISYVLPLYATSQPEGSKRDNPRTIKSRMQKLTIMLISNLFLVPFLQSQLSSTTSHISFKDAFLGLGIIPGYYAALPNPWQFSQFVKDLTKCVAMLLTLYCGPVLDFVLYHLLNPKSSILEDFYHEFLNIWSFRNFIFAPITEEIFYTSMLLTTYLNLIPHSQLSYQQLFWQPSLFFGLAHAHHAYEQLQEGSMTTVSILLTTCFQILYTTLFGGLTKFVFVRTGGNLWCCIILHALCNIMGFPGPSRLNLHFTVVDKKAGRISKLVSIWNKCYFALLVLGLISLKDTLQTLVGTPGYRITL
FXIa inh – human FXIa protease inhibitors, primary screen, biochemical, 1536-well; inhibition, % at 5 µM; 220,000 tested, 0.14% active; AID 798, 2007; purified FXIa, Boc-Glu-Ala-Arg-AMC fluorogenic substrate;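 active = inhibition of at least 40%; inactive = inhibition below 40%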;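 also: fluorescence of freed AMC excited at 355 nm; 0% = enzyme without compound and 100% = no enzyme blank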
CTSL1 counter – Fasciola hepatica cathepsin L1 inhibitors, primary screen, counter-screen for PFM18AAP inhibitor project, biochemical, QFRET, fluorogenic peptide substrate; AID 1906, 2009; inhibition, % at 5.96 µM; recombinant F. hepatica cathepsin L1, Z-Leu-Arg-MCA fluorescence; 300,000 tested, 0.49% active;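 active = inhibition above the mean of all tested compounds plus 3 SD, set per screening campaign, cut at about 17% in these data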;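 also: 0% = plate median of test compound wells and 100% = 1 µM Z-Phe-Ala-diazomethylketone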
FXIIa inh 1536 – human FXIIa protease inhibitors, primary screen, biochemical, 1536-well; 220,000 tested, 0.3% active; purified FXIIa, Boc-QGR-AMC fluorogenic substrate, 2 h; AID 800, 2007; Coagulation factor XII (Homo sapiens), P00748; inhibition, % at 5 µM; in the data active = inhibition above about 40%;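 also: 0% = enzyme with no compound and 100% = blank without enzyme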
Numbers without * were called inactive.

Results for CCOC(=O)c1sc(N)c(C#N)c1CSc1nc2ccc(OCC)cc2[nH]1 ?
thrombin 1536: -15; hK5 inh: -3; Rce1 inh: inactive; FXIa inh: -7; CTSL1 counter: 3; FXIIa inh 1536: -13

Results for COc1ccc(-n2nc(C(=O)c3cccs3)cc(-c3nc4ccccc4[nH]3)c2=N)cc1 ?
thrombin 1536: 57*; hK5 inh: -19; Rce1 inh: inactive; FXIa inh: 14; CTSL1 counter: -1; FXIIa inh 1536: 20

How did CCN(CC)CCN(C(=O)CCS(=O)(=O)c1ccccc1)c1nc2c(C)cc(C)cc2s1 do in these assays?
Rce1 inh: inactive; CTSL1 counter: 40*

What do the screens show for `CCCCC1CCC(C(=O)N(CCCC)c2c(N)n(CCCC)c(=O)[nH]c2=O)CC1` (stereo unspecified)?
Rce1 inh: inactive; CTSL1 counter: 1

What do the screens show for `COC(CNC(=O)c1ccc2c(c1)ncn2-c1ccc(F)c(F)c1)OC`?
thrombin 1536: -4; hK5 inh: 2; Rce1 inh: inactive; FXIa inh: 0; CTSL1 counter: 18*; FXIIa inh 1536: 11

What do the screens show for `Cc1cc(NC(=O)COC(=O)c2oc3c(Cl)cccc3c2C)no1`?
thrombin 1536: -5; hK5 inh: -9; Rce1 inh: inactive; FXIa inh: -1; CTSL1 counter: 8; FXIIa inh 1536: 6

Results for CC(=O)NCC(=O)OCC(=O)N1c2ccccc2Sc2ccccc21 ?
thrombin 1536: -5; hK5 inh: 3; Rce1 inh: inactive; FXIa inh: 0; CTSL1 counter: -23; FXIIa inh 1536: 12

Results for CC(C)C(NC(=O)C(Cc1ccccc1)NC(=O)OCc1ccccc1)C(=O)O (stereo unspecified) ?
thrombin 1536: 3; hK5 inh: 21; Rce1 inh: inactive; FXIa inh: 47*; CTSL1 counter: -1; FXIIa inh 1536: 24

What do the screens show for `Cc1ccccc1NS(=O)(=O)c1ccc(C(=O)N2CCC2)cc1`?
Rce1 inh: inactive; CTSL1 counter: 19*

How did O=C(NCCSc1ccccc1)c1ccc(Br)cc1 do in these assays?
thrombin 1536: -8; hK5 inh: -6; Rce1 inh: inactive; FXIa inh: -2; CTSL1 counter: -6; FXIIa inh 1536: 11

What do the screens show for `O=C1CC(CC(=O)N/N=C/c2ccccc2[N+](=O)[O-])=NN1`?
thrombin 1536: -3; hK5 inh: -4; Rce1 inh: inactive; FXIa inh: 15; CTSL1 counter: 18*; FXIIa inh 1536: 6

Results for CCOC(=O)c1oc2ccccc2c1NC(=O)c1ccccc1OC ?
thrombin 1536: -12; hK5 inh: 60*; Rce1 inh: inactive; FXIa inh: 1; CTSL1 counter: 0; FXIIa inh 1536: 17

How did Nc1c(-c2ccccc2)c(CSc2nc3ccccc3[nH]2)nn1-c1ccc(Cl)cc1 do in these assays?
thrombin 1536: 17; hK5 inh: 62*; Rce1 inh: inactive; FXIa inh: 14; CTSL1 counter: 0; FXIIa inh 1536: 33

Results for CC1(C)Oc2ccc(C(=O)NC3CCCC3)cc2N(CC(=O)NC2CCCC2)C1=O ?
thrombin 1536: 1; hK5 inh: 10; Rce1 inh: inactive; FXIa inh: 20; CTSL1 counter: -7; FXIIa inh 1536: 64*

How did CCS(=O)(=O)N1CCN(C2CCC(c3ccccc3)CC2)CC1 (stereo unspecified) do in these assays?
thrombin 1536: -8; hK5 inh: -2; Rce1 inh: active; FXIa inh: 1; CTSL1 counter: 2; FXIIa inh 1536: -10

How did CSc1ccccc1OCc1cc(C(=O)N(Cc2nccn2C)C(C)C)no1 do in these assays?
CTSL1 counter: 0

Results for Cc1cc(N2CCOCC2)nc2ccc(Cl)cc12 ?
Rce1 inh: inactive; CTSL1 counter: 1

How did COc1ccc(C(=O)Nc2ccc(Cl)cc2C(=O)NCc2ccco2)cc1OC do in these assays?
thrombin 1536: 0; hK5 inh: -13; Rce1 inh: inactive; FXIa inh: -2; CTSL1 counter: 0; FXIIa inh 1536: 0

Results for COc1ccc(NS(=O)(=O)c2c(C)cc(C)cc2C)cn1 ?
Rce1 inh: inactive; CTSL1 counter: -4

How did C[C@H]1C=C(C(=O)NCc2ccccc2)O[C@@H](OCc2ccc(CO)cc2)C1 do in these assays?
thrombin 1536: 0; hK5 inh: 3; Rce1 inh: inactive; FXIa inh: 1; CTSL1 counter: -2; FXIIa inh 1536: 12

How did Cc1[nH]c2ccccc2c1C(=O)COC(=O)Cn1c(C)nc2ccccc21 do in these assays?
thrombin 1536: 20; hK5 inh: 52*; Rce1 inh: inactive; FXIa inh: 39; CTSL1 counter: -17; FXIIa inh 1536: 32

Results for O=C1CN(S(=O)(=O)c2ccc([N+](=O)[O-])cc2)CC(=O)N1 ?
Rce1 inh: active; CTSL1 counter: -1

How did Cc1c(C(=O)OCC(=O)N2CC(=O)Nc3ccccc32)oc2ccccc12 do in these assays?
thrombin 1536: 4; hK5 inh: 2; Rce1 inh: inactive; FXIa inh: 4; CTSL1 counter: -1; FXIIa inh 1536: 17

What do the screens show for `Cc1ccc(CSCC(=O)Nc2ccc3c(c2)OCO3)cc1`?
thrombin 1536: -3; hK5 inh: 46*; Rce1 inh: inactive; FXIa inh: 17; CTSL1 counter: 0; FXIIa inh 1536: 26

What do the screens show for `Clc1ccccc1-c1nc(-c2cccnc2)no1`?
thrombin 1536: 16; hK5 inh: 57*; Rce1 inh: inactive; FXIa inh: 9; CTSL1 counter: 8; FXIIa inh 1536: 15

How did COc1ccc(Cc2nnc(SCC(=O)N3CCN(c4ccccc4)CC3)o2)cc1 do in these assays?
thrombin 1536: -10; hK5 inh: -5; Rce1 inh: inactive; FXIa inh: -2; CTSL1 counter: -7; FXIIa inh 1536: 12

Results for Cc1cc(C(=O)CCl)c(C)n1CCc1ccc(Cl)cc1 ?
thrombin 1536: -1; Rce1 inh: inactive; FXIa inh: 2; CTSL1 counter: 21*; FXIIa inh 1536: 7

What do the screens show for `COCc1cc(C)n(CC(=O)NCc2ccccc2)c(=O)c1C#N`?
thrombin 1536: 25; hK5 inh: 32; Rce1 inh: active; FXIa inh: 27; CTSL1 counter: -2; FXIIa inh 1536: 33

Results for COc1ccc(C)cc1NC(=O)c1cccc(-c2ccc(OC(C)=O)cc2)c1 ?
Rce1 inh: inactive; CTSL1 counter: -7

Screening data: PubChem, several laboratories
